STEP inh: STEP (human) phosphatase inhibition. P54829. recombinant STEP, OMFP fluorogenic substrate, fluorescence. inhibition, % at 20 µM. 360,000 compounds, 0.25% hits. AID 588621;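 active means inhibition at 20 µM, scaled per plate between control wells, above about 37%, limit read from the data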;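 further: 0% = DMSO with enzyme and substrate and 100% = substrate only without enzyme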
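System: STEP (striatal-enriched tyrosine phosphatase) enzyme, cell-free; medium: Bis-Tris pH 6.0 buffer with DTT, detergent; dosing: 20 µM, 1% DMSO; times: reaction 20 min, ambient temperature; detection: fluorescence, 480/540 nm; read-out basis: normalized % inhibition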
Scp-1 inhibitor: blocks human Scp-1 phosphatase activity. Q9GZU7. Recombinant Scp1, phosphopeptide, malachite green phosphate absorbance. inhibition, % at 20 µM. 340,000 compounds, 0.88% hits. AID 493091;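 active means inhibition above about 50% at 20 µM, limit read from the data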;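 further: plate controls were DMSO wells with enzyme for no effect and wells lacking enzyme for full effect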
Target sequence (Q9GZU7 76-261 limits assumed): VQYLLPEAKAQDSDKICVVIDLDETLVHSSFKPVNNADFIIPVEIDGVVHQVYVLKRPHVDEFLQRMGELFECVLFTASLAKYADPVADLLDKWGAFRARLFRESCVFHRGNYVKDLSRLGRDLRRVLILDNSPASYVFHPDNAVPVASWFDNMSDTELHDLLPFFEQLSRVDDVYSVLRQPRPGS
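Test system: SCP-1 catalytic domain; Buffer or medium: Acidic Tris acetate buffer with magnesium and detergent; Also added: Phosphorylated 17-residue peptide substrate; Compound: single 20 µM dose, 1% DMSO; Schedule: enzyme reaction 45 min at room temperature, colour 5 min, stabilisation 30 min; Signal: Phosphate-binding colour reagent, absorbance read at 630 nm.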
DNMT1 inh: inhibitors of human DNMT1. 360,000 compounds, 0.83% hits. DNMT1 molecular beacon, Hinp1I cleavage, fluorescence. AID 588458. P26358. inhibition (reported as % activation of signal), % at 10 µM; in the data active means inhibition above about 50%
Rpn11 inh: inhibitors of human proteasome Rpn11 | O00487 | human 26S proteasome, Ub4-pepOG fluorescence polarization; 20S core pre-blocked with epoxomicin | inhibition, % at 20 µM | 360,000 compounds, 0.59% hits | AID 588493;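 active means inhibition at 20 µM, scaled to each plate's controls, above about 33%, limit read from the data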
Target sequence (O00487 whole entry, looked up): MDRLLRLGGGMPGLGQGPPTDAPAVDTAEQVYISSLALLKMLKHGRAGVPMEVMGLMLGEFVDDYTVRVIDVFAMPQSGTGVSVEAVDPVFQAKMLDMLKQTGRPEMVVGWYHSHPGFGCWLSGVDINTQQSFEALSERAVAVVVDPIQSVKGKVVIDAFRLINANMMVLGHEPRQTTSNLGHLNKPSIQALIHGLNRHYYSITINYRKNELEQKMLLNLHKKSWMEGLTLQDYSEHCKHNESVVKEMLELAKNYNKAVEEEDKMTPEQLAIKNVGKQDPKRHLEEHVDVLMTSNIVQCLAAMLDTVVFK
LMPTP inh: LMPTP (human) inhibition; recombinant LMPTP-A, OMFP fluorogenic substrate, fluorescence intensity; inhibition, % at 20 µM; 360,000 compounds, 0.22% hits; AID 651560;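 active means compounds that cut the enzyme signal by at least half of the control window in the single-dose screen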;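 further: plate controls were DMSO wells with enzyme plus substrate for no effect and substrate without enzyme for full effect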
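test system = LMPTP-A | amount = 0.625 nM LMPTP-A final | reagent = fluorogenic phosphatase substrate OMFP at 400 µM final | incubation = 50 min at room temperature | benchmarks = no-enzyme low control, uninhibited high control | medium = Bis-Tris pH 6.0, DTT, detergent | signal = fluorescence intensity of OMFP turnover product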
SUMO1-SIM PPI: SUMO1-SIM interaction modulation. AID 602429. P63165. 360,000 compounds, 0.33% hits. inhibition, % at 20 µM. SUMO1 binding to a labelled peptide, TR-FRET, 1 h; in the data active means inhibition above about 37%
Target sequence (P63165 whole entry, looked up): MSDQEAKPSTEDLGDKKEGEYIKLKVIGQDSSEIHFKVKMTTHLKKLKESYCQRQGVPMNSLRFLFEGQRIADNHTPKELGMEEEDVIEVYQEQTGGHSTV
Rpn11 inh conf: confirmation of human proteasome Rpn11 inhibitors; shares compounds with Rpn11 inh; purified human 26S proteasome, Ub4-pepOG fluorescence polarization; proteasome pretreated with epoxomicin; inhibition, % at 20 µM; 1,900 compounds, 29% hits; AID 602318
MMP-2 counter: blocks human MMP-2, flagging nonselective RPN11 hits | inhibition, % at 20 µM | recombinant MMP-2, FRET peptide cleavage fluorescence | shares compounds with Rpn11 inh | AID 602330 | 1,900 compounds, 4% hits;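 further: human MMP-2 activated beforehand with APMA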
Thrombin FP: counter-screen for RPN11 inhibitors: inhibition of bovine thrombin; shares compounds with Rpn11 inh; bovine thrombin cleavage of Ub4-pepOG, fluorescence polarization; inhibition, % at 20 µM; 1,900 compounds, 13% hits; AID 602333;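 active means mean inhibition at least 40% at 20 µM, or signal 3 deviations below plate average, so some actives read negative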;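 further: plate controls were thrombin with DMSO for no effect and buffer wells lacking thrombin for full effect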
Active calls of the source: *; i = inactive; nt = no result given; + = active, no number. This is a sample that favours compounds with a hit; in the whole collection about 2.3% have one here. Unless noted, no stated cut-off is given here; in the data, active means inhibition above about 40%; inactive means the rest.

SMILES	STEP inh	Scp-1 inhibitor	DNMT1 inh	Rpn11 inh	LMPTP inh	SUMO1-SIM PPI	Rpn11 inh conf	MMP-2 counter	Thrombin FP
Cc1ccc(/C=C2\SC(=S)N(CCC(=O)NNC(=O)c3ccccc3O)C2=O)cc1	0	-4	12	-6	3	-1	nt	nt	nt
COc1ccc(/C=N/Nc2ncnc3c2[nH]c2ccccc23)c(OC)c1OC	-1	6	20	-9	0	-3	nt	nt	nt
CCN(CC)CCOC(=O)c1ccc(N/C=C(/C#N)c2nc(-c3ccc4c(c3)OCO4)cs2)cc1	86*	8	-67	86*	22	65*	153*	-152	71*
COc1cc(/C=N/NC(=O)c2ccncc2)ccc1OCC(=O)Nc1ccccc1	-4	5	3	-8	1	-7	nt	nt	nt
NC(=O)c1cc2ccncc2c2ccccc12	-2	-4	3	-2	0	-5	nt	nt	nt
O=S(=O)(Nc1nc2ccccc2nc1Nc1ccc2c(c1)OCO2)c1ccc(F)cc1	-2	-4	-15	38*	1	7	14	6	-17
CN(C)CCCNc1ccc(-c2n[nH]c(=O)c3ccccc23)cc1[N+](=O)[O-]	5	-9	-7	56*	15	-38	8	-11	-16
CCOC(=O)c1ccc(-c2ccc3oc(-c4ccsc4)cc(=O)c3c2)cc1F	2	-4	10	43*	2	-42	-8	-21	-11
CC(Nc1ccc(Br)cn1)c1cc(Cl)ccc1O (centres undefined)	0	1	-2	73*	1	10	6	8	4
COc1ccc(-c2nnn(CC(=O)N3CCOCC3)n2)cc1	7	-4	0	-2	-2	3	nt	nt	nt
CCOc1cc(/C=C2\SC(=S)N(NS(=O)(=O)c3ccc(C)cc3)C2=O)ccc1O	3	-27	-4	85*	2	-13	69*	18	57*
COc1cccc2c1cc1c(=O)n(CC(=O)NCCCN3CCCCC3)nc(C)n12	-2	-9	3	-2	-1	-14	nt	nt	nt
O=C(O)CCCN1C(=O)/C(=C\c2ccc(-c3nc4ccccc4s3)o2)SC1=S	65*	75*	85*	159*	22	56*	70*	29	-47
CCN(CC)CCOC(=O)c1ccc(N/C=C(/C#N)c2nc(-c3ccc(OC)cc3)cs2)cc1	11	11	36	59*	4	81*	55*	-144	77*
Cc1ccc(C(=O)C2=C(O)C(=O)N(Cc3ccco3)C2c2ccc(N(C)C)cc2)o1 (centres undefined)	1	7	0	-16	1	-3	nt	nt	nt
N#CCC(=O)Nc1ccc(C(=O)OCC(=O)c2ccc3c(c2)NC(=O)CO3)cc1	3	11	-5	45*	16	84*	21	-3	25
Cc1c(NC(=O)c2cccc(-c3cc4ccccc4oc3=O)c2)cccc1-c1nc2ncccc2o1	4	8	40	138*	4	18	110*	-27	0
C[C@H](CO)N1C[C@H](C)[C@@H](CN(C)Cc2ccc(C(=O)O)cc2)Oc2ccc(NS(C)(=O)=O)cc2C1=O	-3	9	4	-1	0	3	nt	nt	nt
Cc1ccc(-n2nc3c(c2NC(=O)c2ccc4c(c2)OCO4)CS(=O)C3)c(C)c1 (centres undefined)	-1	-4	2	1	-3	-3	nt	nt	nt
O=[N+]([O-])c1ccc(/C=N/Nc2ccnc3cc(Cl)ccc23)o1	0	-1	20	50*	8	-17	39	-15	16
O=C(NCCCN1CCCCCC1)c1ccc2c(Cl)c3c(nc2c1)CCCC3	-1	3	-5	75*	5	-8	-15	21	-25
Cc1ccc(OCCC(=O)NNC(=O)c2nn(C)c(=O)c3ccccc23)cc1	0	-5	7	-3	0	18	nt	nt	nt
CC(=O)OCC1OC(n2c3c(cc(C#N)c2=S)CCCC3)C(OC(C)=O)C(OC(C)=O)C1OC(C)=O (centres undefined)	0	-3	14	7	-1	5	nt	nt	nt
C#CCOCCOCCOCCNc1nc(N2CCN(C(=O)CCCCCCCCCCNC(=O)Cn3cc(C[C@@H](C)O)nn3)CC2)nc(N2CCN(C(=O)CCCCCCCCCCNC(=O)[C@H](CCCCN)n3cc(C[C@@H](C)CC)nn3)CC2)n1	4	33	-109	38	6	26	nt	nt	nt
NCCCC[C@@H]1NC(=O)c2cc([N+](=O)[O-])cc(I)c2SC[C@@H](C(N)=O)NC(=O)[C@H](Cc2ccc(O)cc2)NC1=O	3	9	13	44*	12	-55	11	-4	-44
SMILES	STEP inh	Scp-1 inhibitor	DNMT1 inh	Rpn11 inh	LMPTP inh	SUMO1-SIM PPI	Rpn11 inh conf	MMP-2 counter	Thrombin FP
CCOC(=O)c1sc2nc(CN3CCN(c4cccc(C(F)(F)F)c4)CC3)[nH]c(=O)c2c1C	2	12	0	49*	1	-1	29	-13	5
O=S(=O)(Nc1c(F)cccc1F)c1ccc(Cl)nc1	0	3	1	-4	-1	2	nt	nt	nt
C/C(=N\Nc1ccc([N+](=O)[O-])cc1)c1ccc(-n2nncc2C)cc1	-1	2	-17	62*	2	-22	20	0	-17
O=C(Nc1ccc(C(=O)N2CCOCC2)cc1)c1cccs1	-2	-3	-2	1	0	2	nt	nt	nt
Cc1nn(CC(=O)NCCN2CCOCC2)c(=O)c2ccccc12	-2	0	1	-4	0	0	nt	nt	nt
C/C=C/COC(=O)c1[nH]c2c(c1C)C(=O)CC(c1ccc(N(C)C)cc1)C2 (centres undefined)	-1	0	1	17	4	4	nt	nt	nt
O=C(NCCc1ccccc1F)c1cccc2cccnc12	0	-1	-6	20	0	-45	nt	nt	nt

Source: PubChem BioAssay (Sanford-Burnham Center for Chemical Genomics)
